Legend:
MCF7 = experiment: Cytotoxicity against human MCF7 cells after 48 hrs by MTT assay; assay type: functional, cell-based; conditions: MCF7, 48 h, read-out: pIC50 (converted)
In short: (§1)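 MTT assay. Cells were grown in DMEM with 10% FBS and penicillin/streptomycin at 37 °C under 5% CO2, seeded at 1–2×10^3 cells/well and treated 12 h later with 1×10^-12 to 1×10^-5 M ([…] from DMSO stock, final DMSO <0.5%) for 48 h. MTT was added at 0.5 mg mL⁻¹, formazan dissolved in DMSO and read at 570 nm. IC50 is the concentration giving 50% cytotoxicity. Quadruplicates, ≥3 independent experiments.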

T98G = experiment: Cytotoxicity against human T98G cells expressing mutant p53 after 48 hrs by MTT assay; assay type: functional, cell-based; conditions: read-out: pIC50 (converted); in short: as §1
[1] = Cytotoxicity against human U87 cells expressing wild-type p53 after 48 hrs by MTT assay; assay type: functional, cell-based, U-87MG ATCC; conditions: U-87 MG, read-out: pIC50 (converted); in short: as §1

## C/C(=N\NC(=S)Nc1ccc(I)cc1)c1ccccn1
MCF7
  IC50: 6.61 nM
T98G
  IC50: 64 nM
[1]
  IC50: 59 nM

## C/C(=N/NC(=S)Nc1ccc(F)cc1)c1ccccn1
MCF7
  IC50: 1.2 nM
T98G
  IC50: 17 nM
[1]
  IC50: 10 nM

## C/C(=N/NC(=S)Nc1ccccc1I)c1ccccn1
MCF7
  IC50: 4.1 nM
T98G
  IC50: 8.09 nM
[1]
  IC50: 6.1 nM

## C/C(=N/NC(=S)Nc1ccccc1F)c1ccccn1
MCF7
  IC50: 0.39 nM
T98G
  IC50: 3.1 nM
[1]
  IC50: 5 nM

## C/C(=N/NC(=S)Nc1ccccc1)c1ccccn1
MCF7
  IC50: 0.18 nM
T98G
  IC50: 6.81 nM
[1]
  IC50: 1.4 nM

## C/C(=N\NC(=S)Nc1ccc(Cl)cc1)c1ccccn1
MCF7
  IC50: 8.49 nM
T98G
  IC50: 5.9 nM
[1]
  IC50: 1.7 nM

## C/C(=N\NC(=S)Nc1ccc(F)cc1)c1ccccn1
MCF7
  IC50: 1.2 nM
T98G
  IC50: 17 nM
[1]
  IC50: 10 nM

## C/C(=N/NC(=S)Nc1ccc(Cl)cc1)c1ccccn1
MCF7
  IC50: 8.49 nM
T98G
  IC50: 5.9 nM
[1]
  IC50: 1.7 nM

## C/C(=N/NC(=S)Nc1cccc(Cl)c1)c1ccccn1
MCF7
  IC50: 24 nM
T98G
  IC50: 1 nM
[1]
  IC50: 31 nM

## C/C(=N/NC(=S)Nc1cccc([N+](=O)[O-])c1)c1ccccn1
MCF7
  IC50: 38 nM
T98G
  IC50: 140 nM
[1]
  IC50: 69 nM

## C/C(=N\NC(=S)Nc1cccc(F)c1)c1ccccn1
MCF7
  IC50: 8.99 nM
T98G
  IC50: 12 nM
[1]
  IC50: 18 nM

## C/C(=N\NC(=S)Nc1cccc(I)c1)c1ccccn1
MCF7
  IC50: 45 nM
T98G
  IC50: 61 nM
[1]
  IC50: 83.9 nM

## C/C(=N\NC(=S)Nc1ccccc1)c1ccccn1
MCF7
  IC50: 0.18 nM
T98G
  IC50: 6.81 nM
[1]
  IC50: 1.4 nM

## C/C(=N/NC(=S)Nc1ccccc1[N+](=O)[O-])c1ccccn1
MCF7
  IC50: 5.7 nM
T98G
  IC50: 6.61 nM
[1]
  IC50: 4.3 nM

## C/C(=N\NC(=S)Nc1cccc(Cl)c1)c1ccccn1
MCF7
  IC50: 24 nM
T98G
  IC50: 1 nM
[1]
  IC50: 31 nM

Source: ChEMBL document CHEMBL2034980, “N⁴-Phenyl-substituted 2-acetylpyridine thiosemicarbazones: cytotoxicity against human tumor cells, structure-activity relationship studies and investigation on the mechanism of action” (Bioorg Med Chem, 2012)
